# Screening results: PubChem BioAssay, Sanford-Burnham Center for Chemical Genomics
# An excerpt weighted towards active compounds, which were near 0.64% of everything screened.
# TNAP inh hiacc: human TNAP enzyme inhibitors, primary screen, biochemical, luminescent, high phosphate acceptor level, uHTS. Alkaline phosphatase, tissue-nonspecific isozyme (Homo sapiens), P05186. purified TNAP, CDP-star luminescence, 1 M DEA. inhibition, % at 20 µM. 0.03% of 200,000 active. AID 1135, 2008;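 active = over 50% inhibition of tissue-nonspecific alkaline phosphatase at 20 µM in the single-dose screen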
# PMI activator: activators of human PMI, primary screen, biochemical, fluorescence intensity, near-Km mannose 6-phosphate; Mannose-6-phosphate isomerase (Homo sapiens), P34949; activation factor at 20 µM; AID 1214, 2008; purified human PMI, coupled resazurin fluorescence, 20 min; hits give high values; 1 = vehicle control, 0 substrate-free wells; 0.005% of 190,000 active;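 active = activation factor of 2 or more at 20 µM, relative to plate controls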
# Target sequence (P34949 whole entry, looked up): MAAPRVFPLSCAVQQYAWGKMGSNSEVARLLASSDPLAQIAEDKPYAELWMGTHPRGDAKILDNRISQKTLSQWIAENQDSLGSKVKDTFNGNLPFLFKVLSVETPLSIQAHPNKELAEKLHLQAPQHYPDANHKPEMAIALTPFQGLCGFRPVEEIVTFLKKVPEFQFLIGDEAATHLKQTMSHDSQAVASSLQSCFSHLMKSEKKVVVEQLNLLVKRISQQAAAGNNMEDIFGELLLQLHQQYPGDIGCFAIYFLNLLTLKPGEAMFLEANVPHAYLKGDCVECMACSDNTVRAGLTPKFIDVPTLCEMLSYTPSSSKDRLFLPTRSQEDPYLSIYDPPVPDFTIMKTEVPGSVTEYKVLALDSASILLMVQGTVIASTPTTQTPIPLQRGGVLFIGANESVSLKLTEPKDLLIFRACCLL
# PMI act hi M6P: human PMI activators, high substrate, primary screen, biochemical, fluorescence intensity, near-saturating mannose 6-phosphate | AID 1216, 2008 | Mannose-6-phosphate isomerase (Homo sapiens), P34949 | coupled PMI enzyme assay, resazurin fluorescence, 20 min; hits give high values; 1 = untreated enzyme, 0 = substrate-free blank | 0.34% of 190,000 active | activation factor at 20 µM;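 active = activation factor of 2 or more at 20 µM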
#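 Material: human phosphomannose isomerase with PGI, G6PDH, diaphorase coupling enzymes; amount: PMI at 15 ng/mL final; also added: Mannose-6-phosphate 1.0 mM (near-saturating) plus 0.22 mM NADP+; incubation: enzyme reaction with compound 20 min at room temperature; signal: resorufin fluorescence (Ex 544/Em 590 nm) from resazurin via diaphorase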
# TNAP inh noacc: human TNAP enzyme inhibitors, primary screen, biochemical, luminescent, no phosphate acceptor, uHTS | Alkaline phosphatase, tissue-nonspecific isozyme (Homo sapiens), P05186 | purified TNAP, CDP-star luminescence, 30 min | inhibition, % at 20 µM | 0.26% of 200,000 active;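 active = tissue-nonspecific alkaline phosphatase inhibition above about 50% at 20 µM in the single-dose screen, limit read from the data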
# TNAP act hiacc: TNAP activators at high phosphate acceptor level, primary screen, biochemical, luminescence, uHTS | purified TNAP, CDP-star luminescence, 1 M DEA, 30 min; hits give high values; 0 = EDTA background, 1 = DMSO-only activity | activation factor at 20 µM | 200,000 tested, under 10 active;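 active = activation factor at least 2 at 20 µM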
#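 system = human TNAP | amount = enzyme diluted 1/800 final | reagent = 100 µM CDP-star substrate | signal = luminescent substrate turnover signal | dosing = one dose, 20 µM | benchmarks = EDTA negative control, DMSO positive control | measure = activation factor | timing = 30 min reaction, room temperature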
# A number is an active result; – = inactive; · = no result given.
SMILES,TNAP inh hiacc,PMI activator,PMI act hi M6P,TNAP inh noacc,TNAP act hiacc
COc1ccc(/C=N/Nc2ccc(C(=O)O)cc2)cc1Br,–,–,2.5,–,–
CCOC(=O)C1C(=O)Nc2nc3ccccc3n2C1C(C)C (configuration not stated),–,–,–,92,–
O=C1NC2(CCC3(CC2)OCCO3)NN1c1ccccc1,–,–,2.3,–,–
O=c1cc(-c2ccc(O)c(O)c2)oc2c(C3O[C@H](CO)[C@@H](O)[C@H](O)[C@H]3O)c(O)cc(O)c12 (some centres not stated),–,–,–,53,–
CC(C)c1ccc(C(=O)CSc2n[nH]c(-c3ccncc3)n2)cc1,–,–,–,–,–
COc1ccc(-n2nnnc2SCC(=O)c2ccc(O)c(O)c2)cc1,–,–,–,76,–
COc1ccc(-c2csc(CCN3N=C(C)CC3=O)n2)cc1,–,–,2.1,–,–
Cc1ccc(N/N=C(\Cc2nc3ccccc3[nH]2)c2ccccc2)cc1,–,–,2.2,–,–
CC(C)c1ccc2nc3sc(C(=O)N4CCc5ccccc5C4)c(N)c3cc2c1,–,–,–,–,–
CCOc1cc(/C=N/Nc2ccccc2Cl)ccc1OCC(=O)O,–,–,3.1,–,–
N#CC1=C(N)Oc2n[nH]c(-c3cccs3)c2C1C1CCCCC1 (configuration not stated),–,–,–,–,–
Oc1ccc(O)c(Cc2nc3ccccc3s2)c1,–,–,–,61,–
Cc1ccc(-c2nc(CN3CCCCC3)cc(CN3CCCCC3)c2O)cc1,–,–,–,–,–
COc1ccc(/C=C2\CC/C(=C\c3ccc(OC)c(OC)c3)C2=O)cc1OC,–,–,–,–,–
CCOC(=O)c1sc(NC(=O)CSc2n[nH]c(-c3ccccc3)n2)c(C#N)c1C,–,–,–,76,–
O=C(O)c1cccc(N/N=C/c2ccc(F)c(F)c2)c1,–,–,2.3,–,–
CCN=C1NN=C(c2cc(C)n(CCc3ccccc3)c2C)CS1,–,–,2.2,–,–
CCOC(=O)C1CCN(Cc2c(O)c3ccccc3oc2=O)CC1,–,–,–,–,–
COC(=O)c1ccc(CSc2n[nH]c(C)n2)o1,–,–,–,–,–
CC1(C)Cc2ccccc2C2CC(O)C(=O)N21 (configuration not stated),–,–,2,–,–
NNC(=O)c1cnn(Cc2ccccc2)c1N,–,–,–,–,–
CC1CCCC2(C1)NC(=S)N(c1ccccc1)N2 (configuration not stated),–,–,2.7,–,–
Cc1ccc(S(=O)(=O)NC(=O)NN2CCCCCC2)cc1,–,–,2,–,–
CSC1=NC(C(Cl)(Cl)Cl)N=C(c2ccc(C)cc2)N1 (configuration not stated),–,–,2.3,–,–
COc1ccc(/C=C/C(=O)c2ccc(C)c([N+](=O)[O-])c2)cc1O,–,–,–,–,–
SMILES,TNAP inh hiacc,PMI activator,PMI act hi M6P,TNAP inh noacc,TNAP act hiacc
COc1ccc(NC(=O)/C(Cl)=C(/Cl)S(=O)Cc2ccccc2Cl)cn1 (configuration not stated),–,–,–,–,–
CC1(C)Oc2ccc3ccc(=O)oc3c2C(N2CCCCC2)C1O (configuration not stated),–,–,2.1,–,–
O=c1oc2ccccc2cc1-c1ccccc1,–,–,–,–,–
COc1cc(/C=C2/C(=O)ON=C2c2ccccc2)ccc1O,–,–,–,51.6,–
CC(C)OCCCN1CN(S(=O)(=O)c2ccc(Cl)cc2)c2nc3ccccc3nc21,–,–,2,–,–
CCOC(=O)C1=NNC2(c3ccc(C)cc3)C(=O)N(c3ccc(Cl)cc3)C(=O)C12 (configuration not stated),–,–,–,–,–
COc1cccc(C(=O)N2CCN(Cc3ccccc3C(F)(F)F)CC2)c1,–,–,–,–,–
COC(=O)c1ccccc1NC(=O)CSc1n[nH]c(C)n1,–,–,–,–,–
O=C(O)c1cccc2c1C(=O)c1ccccc1C2=O,–,–,2.5,–,–
COc1ccc(CNC(=O)COC(=O)/C=C/c2cccc(Br)c2)cc1OC,–,–,–,–,–
CCOC(=O)C1C(=O)Nc2nc(C)nn2C1c1ccccc1 (configuration not stated),–,–,–,–,–
O=C1c2ccccc2NC(c2cn[nH]c2-c2ccc(Cl)cc2)N1O (configuration not stated),–,–,2.2,–,–
C/C=C(/C)C(=O)O[C@H]1[C@@H](O)c2c(ccc3ccc(=O)oc23)OC1(C)C,–,–,–,–,–
COc1cc(OC)cc(-c2cc(N3C(=O)Nc4ccccc4N3O)n[nH]2)c1,–,–,–,–,–
CC(C)CNc1oc(-c2ccc(F)cc2)nc1C#N,–,–,–,–,–
CC1CC(N(C(=O)c2ccccc2Cl)c2ccccc2)c2ccccc2N1 (configuration not stated),–,–,–,–,–
CCC1N=C(SC)NC(C)=C1C(=O)c1ccccc1 (configuration not stated),–,–,–,–,–
c1ccc(N/N=C(\Cc2nc3ccccc3[nH]2)c2ccccc2)cc1,–,–,2.9,–,–
Cc1ccc(-c2cc(C(=O)N/N=C/c3c(C)nn(-c4ccccc4)c3C)n[nH]2)s1,–,–,–,60.3,–
Brc1ccc(-c2nnc3ccc(Nc4ccccc4)nn23)cc1,–,–,–,–,–
Nc1nc(SCC(=O)Nc2ccc(S(N)(=O)=O)cc2)n[nH]1,–,–,–,64,–
Cc1cc(CN(C)C(=O)c2cc(COc3ccc(F)cc3Cl)on2)n[nH]1,–,–,–,–,–
COc1cc(C=C2C(=O)c3ccccc3C2=O)cc(OC)c1OC,–,–,–,–,–
OCCCC1CCCN(Cc2cn[nH]c2-c2ccc(F)cc2F)C1 (configuration not stated),–,–,–,52.7,–
CCn1c(=S)ccc2ccc(OC)cc21,–,–,2,–,–
SMILES,TNAP inh hiacc,PMI activator,PMI act hi M6P,TNAP inh noacc,TNAP act hiacc
O=C1CC(c2ccc(F)cc2)Sc2nc(C34CC5CC(CC(C5)C3)C4)nn21 (configuration not stated),–,–,–,86,–
Cc1nn(-c2cccc(C(F)(F)F)c2)c(Cl)c1/C=N/Nc1cccc(C(=O)O)c1,–,–,2.5,–,–
COc1ccccc1-n1cnnc1SCC(=O)Nc1nc(C)c(Cl)cc1Cl,–,–,–,–,–
Cc1cc(C(=O)CSc2nnnn2-c2ccc(O)cc2)c(C)n1C,–,–,–,–,–
CCOc1cc(/C=N/Nc2nc(Nc3ccccc3)nc(N3CCCCC3)n2)ccc1OCC(=O)O,–,–,–,–,–
CC/C(=N/Nc1ccccc1Cl)c1cnnc(-c2ccccc2)n1,–,–,2.1,–,–
Cc1cc(C)c2nc(N3CCC(C(=O)NCCCN4CC(C)CC(C)C4)CC3)sc2c1 (configuration not stated),–,–,–,–,–
